Data on 55 molecules can be found in ChEMBL document CHEMBL1944531, “In silico assay for assessing phospholipidosis potential of small druglike molecules: training, validation, and refinement using several data sets” (J Med Chem, 2012).

The first data set is described as follows: Induction of phospholipidosis in bovine corneal fibroblasts assessed as lamellar inclusion bodies at 20 uM after 72 hrs by light microscopy. More on the design: species or system Bos taurus, Cornea. The following applies: cattle, corneal fibroblast. Summed up:
(§1)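 Primary bovine corneal fibroblasts from collagenase-treated explants, passage 2–8, grown in DMEM/10% FCS/L-glutamine/antibiotics at 37 °C, 5% CO2. Confluent cells exposed 72 h to compound at 2.5, 5.0, 7.5, 10.0, 12.5, 15.0 or 20 μM (DMSO 1% where used). Controls: medium, 1% DMSO, imipramine 10 μM, in duplicate. Cells were fixed in 1% glutaraldehyde, stained overnight with 1% tannic acid, and black intracytoplasmic inclusions scored qualitatively by light microscopy.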
With `Cc1c(Cl)ccc2c1N1[C@H](CNC[C@H]1C)C2`, the Activity result is on record as “Toxic”.
Turning to `CCO[C@@H](C)c1ccc2c(n1)N1[C@@H](CNC[C@H]1C)C2.Cl`, the Activity result is “Toxic”.

A further data set in a line: Induction of phospholipidosis in bovine corneal fibroblasts assessed as lamellar inclusion bodies at 7.5 uM after 72 hrs by light microscopy. The note with it: cattle, corneal fibroblast. Also noted: species or system Bos taurus, Cornea. Summed up:
as §1
As for `CC(OCC1CC1)c1ccc2c(n1)N1[C@@H](CNC[C@H]1C)C2` (some centres undefined), the Activity result was “Toxic”.

The next data set can be described thus: Induction of phospholipidosis in bovine corneal fibroblasts assessed as lamellar inclusion bodies after 72 hrs by light microscopy. Also noted: species or system Bos taurus, Cornea. The following applies: cattle, corneal fibroblast.
With `C1CCC(C(CC2CCCCN2)C2CCCCC2)CC1` (centres undefined) [PERHEXILINE], the Activity result is on record as “Toxic”.
As for `[H]/N=C(/N)N[C@H]1[C@H](O)[C@@H](O)[C@H](O[C@@H]2O[C@@H](C)[C@](O)(C=O)[C@H]2O[C@@H]2O[C@@H](CO)[C@H](O)[C@@H](O)[C@@H]2NC)[C@@H](N/C(N)=N\[H])[C@@H]1O` [STREPTOMYCIN], the Activity result was “Non-toxic”.
Still for that read-out and setting: the result for `NCc1c(N)nc(-c2ccccc2)nc1-c1ccc(Cl)cc1Cl` reads “Toxic”; that for `NCC[C@H](O)C(=O)N[C@@H]1C[C@H](N)[C@@H](O[C@H]2O[C@H](CN)[C@@H](O)[C@H](O)[C@H]2O)[C@H](O)[C@H]1O[C@H]1O[C@H](CO)[C@@H](O)[C@H](N)[C@H]1O` [AMIKACIN], “Non-toxic”; that for `Cc1cccc(CN2CCN(C(c3ccccc3)c3ccc(Cl)cc3)CC2)c1` (centres undefined) [MECLIZINE], “Toxic”.
On the same count and under the same terms, the entry for GENTAMICIN is “Non-toxic”; for `OCCOCCN1CCN(C(c2ccccc2)c2ccc(Cl)cc2)CC1` (centres undefined) [HYDROXYZINE] it is “Toxic”; for `CCCC[C@@H]1CC(=O)[C@]2(O)O[C@@H]3[C@@H](NC)[C@@H](O)[C@@H](NC)[C@H](O)[C@H]3O[C@@H]2O1` [TROSPECTOMYCIN] it is “Non-toxic”.
Same read-out and setting: the result for `CC[C@H]1OC(=O)[C@H](C)[C@@H](O[C@H]2C[C@@](C)(OC)[C@@H](O)[C@H](C)O2)[C@H](C)[C@@H](O[C@@H]2O[C@H](C)C[C@H](N(C)C)[C@H]2O)[C@](C)(O)C[C@@H](C)C(=O)[C@H](C)[C@@H](O)[C@]1(C)O` [ERYTHROMYCIN] reads “Non-toxic”; that for `COc1ccc(C2CCOCC2)c2sc(NC(=O)N(C)C3CCN(C)CC3)nc12`, “Toxic”.
`CC/C(=C(\c1ccccc1)c1ccc(OCCN(C)C)cc1)c1ccccc1` [TAMOXIFEN]: the Activity result is given as “Toxic”.
`CCC1(c2ccccc2)C(=O)NC(=O)NC1=O` [PHENOBARBITAL]: the Activity entry was “Non-toxic”.
Take `CN1CCN(C2=Nc3cc(Cl)ccc3Nc3ccccc32)CC1` [CLOZAPINE]: the Activity entry is recorded as “Toxic”.
`O=C(N[C@H](CO)[C@H](O)c1ccc([N+](=O)[O-])cc1)C(Cl)Cl` [CHLORAMPHENICOL]: the Activity entry is “Non-toxic”.
Still for that read-out and setting: the entry for `CN1CCN(C(c2ccccc2)c2ccccc2)CC1` [CYCLIZINE] is “Toxic”.
As to `Cc1c(Cl)ccc2c1N1[C@H](CNC[C@H]1C)C2`, the Activity entry is reported as “Toxic”.
As to `C[C@H](C(N)=O)N1CCc2cc(OCc3cccc(F)c3)ccc2C1`, the Activity result is on record as “Toxic”.
On the same count and under the same terms, the entry for `CCCC(CCC)C(=O)O` [VALPROIC ACID] is “Non-toxic”; for `CCN(CC)CCCC(C)Nc1c2ccc(Cl)cc2nc2ccc(OC)cc12` (centres undefined) [QUINACRINE] it is “Toxic”; for `COc1cc2c(cc1OC)[C@@H]1C[C@H](N)[C@@H](N3C[C@@H](C)CC3=O)CN1CC2` it is “Non-toxic”.
As for `CS(=O)(=O)O.C[C@H](NCc1ccc(OCc2cccc(F)c2)cc1)C(N)=O` [SAFINAMIDE MESYLATE], the Activity entry was “Toxic”.
Same read-out and setting: the entry for `CN1CCN([C@@H]2CCN(C(=O)c3cc(C(F)(F)F)cc(C(F)(F)F)c3)C[C@@H]2c2ccccc2)CC1` is “Toxic”.
On the same count and under the same terms, the entry for `COc1cc(-c2nc(N)c(CN)c(-c3ccc(Cl)cc3Cl)n2)cc(OC)c1OC` is “Toxic”; for `CN(CC[C@H]1CC[C@H](CN2CCCCC2)CC1)C(=O)Oc1ccc(C(F)(F)F)cc1` it is “Toxic”.
The same measure, in the same setting: the entry for `O=C(CCCN1CCC(O)(c2ccc(Cl)cc2)CC1)c1ccc(F)cc1` [HALOPERIDOL] is “Toxic”.
As for `CC(C)CC(N(C)C)C1(c2ccc(Cl)cc2)CCC1.Cl` (centres undefined), the Activity entry is “Toxic”.
Still for that read-out and setting: the result for `CNCCCC12CCC(c3ccccc31)c1ccccc12` [MAPROTILINE] reads “Toxic”; that for `CN1C(=O)CN=C(c2ccccc2)c2cc(Cl)ccc21` [DIAZEPAM], “Non-toxic”; that for `CN(C)CCCn1c2c(c3ccccc31)CCCCCC2` [IPRINDOLE], “Toxic”.
On to `CN(C(=O)C(C)(C)c1cc(C(F)(F)F)cc(C(F)(F)F)c1)c1cnc(NCCO)cc1-c1ccccc1Cl`, for which the Activity result is recorded as “Non-toxic”.
The same measure, in the same setting: the result for `CN(C)CCCN1c2ccccc2CCc2ccccc21` [IMIPRAMINE] reads “Toxic”; that for `CC(C)(N)Cc1ccc(Cl)cc1` [CHLORPHENTERMINE], “Toxic”; that for `C[C@@H]1CNC[C@H]2Cc3ccc(Cl)nc3N21`, “Non-toxic”.
Still for that read-out and setting: the result for `CN(C)CCCN1c2ccccc2CCc2ccc(Cl)cc21` [CLOMIPRAMINE] reads “Toxic”.
On the same count and under the same terms, the entry for `CC(OCC1CC1)c1ccc2c(n1)N1[C@@H](CNC[C@H]1C)C2` (some centres undefined) is “Toxic”; for `COc1ccc(S(=O)(=O)N(c2ccc(F)cc2)C2CCN([C@@H]3COCC[C@@]3(O)c3ccccc3)CC2)cc1` it is “Non-toxic”.
Regarding `CN(C)CCCC1(c2ccc(F)cc2)OCc2cc(C#N)ccc21` (centres undefined) [CITALOPRAM], the Activity entry is on record as “Toxic”.
For `CCN(CCO)CCCCOc1ccc2c(-c3ccc(Br)cc3)nsc2c1`, the Activity entry is “Toxic”.
For `COc1cc(F)c(C(OC)C(=O)NCc2ccc(C(=N)N)cc2)c(F)c1.Cl` (centres undefined), the Activity entry was “Non-toxic”.
Same read-out and setting: the entry for `CC(C)COc1ccc(S(C)(=O)=O)cc1C(=O)N1Cc2cnc(C(F)(F)F)cc2C1` is “Non-toxic”; for `CC(C)NCC(O)COc1cccc2ccccc12` (centres undefined) [PROPRANOLOL] it is “Toxic”.
`CN(C)CCCN1c2ccccc2Sc2ccc(Cl)cc21` [CHLORPROMAZINE]: the Activity entry is reported as “Toxic”.
On to `Cc1cc(C#Cc2cn(-c3ccc(F)cc3)c(C)n2)ccn1`, for which the Activity entry is recorded as “Non-toxic”.
The same measure, in the same setting: the entry for `CN(C)CCCN1c2ccccc2Sc2ccccc21` [PROMAZINE] is “Toxic”; for `CCO[C@@H](C)c1ccc2c(n1)N1[C@@H](CNC[C@H]1C)C2.Cl` it is “Non-toxic”.
Take `Cc1ccc2c(n1)N1[C@@H](CNC[C@H]1C)C2`: the Activity entry is “Non-toxic”.
As for `CN1CCN(C(c2ccccc2)c2ccc(Cl)cc2)CC1` (centres undefined) [CHLORCYCLIZINE], the Activity entry was “Toxic”.
Same read-out and setting: the entry for `CC(C)(CCn1cnc(-c2cccnc2)c1)NCC(=O)N1CCC[C@H]1C#N.CS(=O)(=O)O` is “Non-toxic”.
The same measure, in the same setting: the result for `CCN(CC)CCCC(C)Nc1ccnc2cc(Cl)ccc12` (centres undefined) [CHLOROQUINE] reads “Toxic”; that for `CC(=O)Nc1ccc(N2CCN(CCCN(C)C)CC2)cc1` [PIPERAMIDE], “Toxic”.
Same read-out and setting: the result for `CS(=O)(=O)O.Cc1cc(-c2cnccn2)nn1CCC(C)(C)NCC(=O)N1CCC[C@H]1C#N` reads “Non-toxic”; that for `CCN(CC)CCOc1ccc2c(c1)C(=O)c1cc(OCCN(CC)CC)ccc1-2` [TILORONE], “Toxic”.
For `Cc1cc(-c2cc(-c3ccccc3C)c(C(=O)NCc3cc(C(F)(F)F)cc(C(F)(F)F)c3)cn2)ccn1`, the Activity entry was “Non-toxic”.
As to `CCCCc1oc2ccccc2c1C(=O)c1cc(I)c(OCCN(CC)CC)c(I)c1` [AMIODARONE], the Activity entry was “Toxic”.
`O=C(c1cc(C(F)(F)F)cc(C(F)(F)F)c1)N1CC[C@@H](N2CCOCC2)[C@@H](c2ccc(Cl)cc2)C1`: the Activity result was “Toxic”.

A further data set is described as follows: Induction of phospholipidosis in bovine corneal fibroblasts assessed as lamellar inclusion bodies at 2.5 to 20 uM after 72 hrs by light microscopy. More on the design: species or system Bos taurus, Cornea. The following applies: cattle, corneal fibroblast. Summed up:
as §1
Turning to `C[C@@H]1CNC[C@H]2Cc3ccc(Cl)nc3N21`, the Activity result is listed as “Toxic”.
